The values that follow come from ChEMBL document CHEMBL3286189, “Discovery and SAR studies of a novel class of cytotoxic 1,4-disubstituted piperidines via Ugi reaction” (Eur J Med Chem, 2014).

Some results are limits rather than exact numbers.

Assay type in all cases: functional, cell-based
The subject of assay [1] is L1210. Put plainly: Cytostatic activity against mouse L1210 cells assessed as inhibition of cell proliferation after 48 hrs by coulter counting analysis. The following applies: Mus musculus, L1210, 48 h. A digest of the protocol:
(§1)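 Anti-proliferative screen in murine leukemia L1210, human T-lymphocyte CEM and human cervix carcinoma HeLa cultures. The value reported is the IC50, the concentration that inhibits cell proliferation by 50%.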

The subject of assay [2] is HeLa. Put plainly: Cytostatic activity against human HeLa cells assessed as inhibition of cell proliferation after 72 hrs by coulter counting analysis. The following applies: Homo sapiens, HeLa, 72 h. A digest of the protocol: as §1
Assay [3] concerns CCRF-CEM. Put plainly: Cytostatic activity against human CEM cells assessed as inhibition of cell proliferation after 72 hrs by coulter counting analysis. The following applies: Homo sapiens, CCRF-CEM, 72 h. Summed up: as §1

The term IC50 denotes the concentration that gives 50% inhibition. Take `COC(=O)C[C@H](NC(=O)OC(C)(C)C)C(=O)N(Cc1ccccc1)C1(C(=O)NCc2ccccc2)CCN(Cc2ccccc2)CC1`: the figures for the IC50 in assay [1], in assay [2] and in assay [3] were 18 µM, 20 µM and 19 µM, respectively.
Regarding `COC(=O)C[C@H](NC(=O)OC(C)(C)C)C(=O)N(CC(=O)OC)C1(C(=O)NCc2ccccc2)CCN(Cc2ccccc2)CC1`, the IC50 turned out to be 49 µM in assay [1], 32 µM in assay [2] and 46 µM in assay [3].
The corresponding values for `C=CCOC(=O)N1CCC(C(=O)NCc2ccccc2)(N(Cc2ccccc2)C(=O)[C@H](CC(=O)OC)NC(=O)OC(C)(C)C)CC1` are 24 µM, 107 µM and 65 µM.
The matching figures for `COC(=O)C[C@H](NC(=O)OC(C)(C)C)C(=O)N(Cc1ccccc1)C1(C(=O)NCc2ccccc2)CCN(C(=O)OC(C)(C)C)CC1`: 21 µM, 24 µM and 21 µM.
The corresponding values for `CCCCNC(=O)C1(N(Cc2ccccc2)C(=O)[C@H](CC(=O)OC)NC(=O)OC(C)(C)C)CCN(Cc2ccccc2)CC1` are 24 µM, 36 µM and 28 µM.
With `COC(=O)C[C@H](NC(=O)OC(C)(C)C)C(=O)N(Cc1ccccc1)C1(C(=O)NC(C)(C)C)CCN(Cc2ccccc2)CC1`, the IC50 in assay [1] amounted to 23 µM; in assay [2] it was 21 µM; in assay [3] it was 24 µM.
With `COC(=O)C[C@H](NC(=O)OC(C)(C)C)C(=O)N(Cc1ccccc1)C1(C(=O)NC2CCCCC2)CCN(Cc2ccccc2)CC1`, the IC50 in assay [1] was 19 µM; in assay [2], 21 µM; in assay [3], 20 µM.
On to `COC(=O)CNC(=O)C1(N(Cc2ccccc2)C(=O)[C@H](CC(=O)OC)NC(=O)OC(C)(C)C)CCN(Cc2ccccc2)CC1`, for which the values for the IC50 in assay [1], in assay [2] and in assay [3] were 123 µM, 227 µM and 109 µM, respectively.
The matching figures for `COC(=O)C[C@H](NC(=O)OC(C)(C)C)C(=O)N(Cc1ccc(F)cc1)C1(C(=O)NCc2ccccc2)CCN(Cc2ccccc2)CC1`: 22 µM, 19 µM and 16 µM.
The matching figures for `COC(=O)C[C@H](NC(=O)OC(C)(C)C)C(=O)N(Cc1cc(OC)c(OC)c(OC)c1)C1(C(=O)NCc2ccccc2)CCN(Cc2ccccc2)CC1`: 31 µM, 22 µM and 23 µM.
The matching figures for `COC(=O)C[C@H](NC(=O)OC(C)(C)C)C(=O)N(CCNc1ccccc1)C1(C(=O)NCc2ccccc2)CCN(Cc2ccccc2)CC1`: 21 µM, 21 µM and 14 µM.
In the case of `COC(=O)C[C@H](NC(=O)OC(C)(C)C)C(=O)NC1(C(=O)NCc2ccccc2)CCN(Cc2ccccc2)CC1`, the values for the IC50 in assay [1], in assay [2] and in assay [3] were 23 µM, 24 µM and 25 µM, respectively.
Take `COC(=O)C[C@H](NC(=O)OC(C)(C)C)C(=O)N(C)C1(C(=O)NCc2ccccc2)CCN(Cc2ccccc2)CC1`: the results for the IC50 in assay [1], in assay [2] and in assay [3] were 17 µM, 11 µM and 20 µM, respectively.
The corresponding values for `CCC(C)N(C(=O)[C@H](CC(=O)OC)NC(=O)OC(C)(C)C)C1(C(=O)NCc2ccccc2)CCN(Cc2ccccc2)CC1` (stereo partly drawn) are 20 µM, 16 µM and 19 µM.
With `COC(=O)C[C@H](NC(=O)OC(C)(C)C)C(=O)N(C1CC1)C1(C(=O)NCc2ccccc2)CCN(Cc2ccccc2)CC1`, the IC50 in assay [1] stood at 14 µM; in assay [2], 7.9 µM; in assay [3], 6.7 µM.
The corresponding values for `CC(C)(C)OC(=O)N1CCC[C@H]1C(=O)N(Cc1ccccc1)C1(C(=O)NCc2ccccc2)CCN(Cc2ccccc2)CC1` are 61 µM, 137 µM and greater than 50 µM.
The corresponding values for `CC[C@H](C)[C@H](NC(=O)OC(C)(C)C)C(=O)N(Cc1ccccc1)C1(C(=O)NCc2ccccc2)CCN(Cc2ccccc2)CC1` are 4.4 µM, 10 µM and 7.1 µM.
The corresponding values for `CC(C)(C)OC(=O)N[C@@H](Cc1ccc(O)cc1)C(=O)N(Cc1ccccc1)C1(C(=O)NCc2ccccc2)CCN(Cc2ccccc2)CC1` are 5 µM, 23 µM and 5.2 µM.
Take `COC(=O)C[C@H](NC(=O)OCc1ccccc1)C(=O)N(Cc1ccccc1)C1(C(=O)NCc2ccccc2)CCN(Cc2ccccc2)CC1`: the IC50 in assay [1] was 5.8 µM; in assay [2] it was 14 µM; in assay [3], 4.5 µM.
The corresponding values for `COC(=O)C[C@H](NC(=O)OCC1c2ccccc2-c2ccccc21)C(=O)N(Cc1ccccc1)C1(C(=O)NCc2ccccc2)CCN(Cc2ccccc2)CC1` are 5.4 µM, 14 µM and 5.2 µM.
The corresponding values for `CC(C)(C)OC(=O)N[C@@H](CC(=O)O)C(=O)N(Cc1ccccc1)C1(C(=O)NCc2ccccc2)CCN(Cc2ccccc2)CC1` are 164 µM, greater than 200 µM and greater than 200 µM.
With `CC(C)(C)OC(=O)N[C@@H](CC(N)=O)C(=O)N(Cc1ccccc1)C1(C(=O)NCc2ccccc2)CCN(Cc2ccccc2)CC1`, the IC50 in assay [1] came out at 27 µM; in assay [2], 25 µM; in assay [3] it was 26 µM.
Regarding `CNC(=O)C[C@H](NC(=O)OC(C)(C)C)C(=O)N(Cc1ccccc1)C1(C(=O)NCc2ccccc2)CCN(Cc2ccccc2)CC1`, the figures for the IC50 in assay [1], in assay [2] and in assay [3] were 94 µM, 84 µM and 63 µM, respectively.
Turning to `CN(C)C(=O)C[C@H](NC(=O)OC(C)(C)C)C(=O)N(Cc1ccccc1)C1(C(=O)NCc2ccccc2)CCN(Cc2ccccc2)CC1`, the IC50 in assay [1] came to 76 µM; in assay [2] it was 68 µM; in assay [3] it was 59 µM.
The matching figures for `COC(=O)C[C@H](NC(=O)OC(C)(C)C)C(=O)N(Cc1ccccc1)C1(C(=O)NCc2ccccc2)CCNCC1`: greater than 200 µM, greater than 167 µM and 124 µM.
The corresponding values for `COC(=O)C[C@H](N)C(=O)N(Cc1ccccc1)C1(C(=O)NCc2ccccc2)CCN(Cc2ccccc2)CC1` are 90 µM, 100 µM and 104 µM.
Turning to `C=CCOC(=O)N1CCC(C(=O)NCc2ccccc2)(N(Cc2ccccc2)C(=O)[C@@H](N)Cc2ccccc2)CC1`, the IC50 in assay [1] was found to be 49 µM; in assay [2], 63 µM; in assay [3] it was 54 µM.
The corresponding values for `CCC(C)N(C(=O)[C@@H](N)Cc1ccccc1)C1(C(=O)NCc2ccccc2)CCN(Cc2ccccc2)CC1` (stereo partly drawn) are 81 µM, 90 µM and 99 µM.
For `CCC(C)N(C(=O)[C@@H](N)CC(=O)OC)C1(C(=O)NCc2ccccc2)CCN(Cc2ccccc2)CC1` (stereo partly drawn), the IC50 in assay [1] was 244 µM; in assay [2] it was greater than 250 µM; in assay [3], 238 µM.
`CCC(C)N(C(=O)[C@@H](N)CC(=O)OC)C1(C(=O)NCc2ccccc2)CCNCC1` (stereo partly drawn): the IC50 in assay [1], in assay [2] and in assay [3] was greater than 250 µM throughout.
In the case of `O=C(N[C@@H](Cc1ccccc1)C(=O)N(Cc1ccccc1)C1(C(=O)NCc2ccccc2)CCN(Cc2ccccc2)CC1)Oc1ccccc1`, the IC50 came out at 3.5 µM in assay [1], 17 µM in assay [2] and 9 µM in assay [3].
On to `CCC(C)N(C(=O)[C@H](Cc1ccccc1)NC(=O)OC(C)(C)C)C1(C(=O)NCc2ccccc2)CCN(Cc2ccccc2)CC1` (stereo partly drawn), for which the values for the IC50 in assay [1], in assay [2] and in assay [3] were 4.2 µM, 24 µM and 10 µM, respectively.
The matching figures for `CC(C)(C)OC(=O)N[C@@H](Cc1ccccc1)C(=O)N(Cc1ccccc1)C1(C(=O)NCc2ccccc2)CCN(C(=O)OC(C)(C)C)CC1`: 5 µM, 13 µM and 5.7 µM.
Consider `CC[C@@H](C)[C@H](NC(=O)OCc1ccccc1)C(=O)N(Cc1ccccc1)C1(C(=O)NCc2ccccc2)CCN(C(=O)OC(C)(C)C)CC1`, for which the IC50 in assay [1] came to 5.1 µM; in assay [2] it was 11 µM; in assay [3], 6.8 µM.
Regarding `CC(C)(C)NC(=O)C1(N(C(=O)[C@H](Cc2ccccc2)NC(=O)OCc2ccccc2)C2CC2)CCN(Cc2ccccc2)CC1`, the IC50 in assay [1] is 6.6 µM; in assay [2], 26 µM; in assay [3], 6 µM.
`CC(C)(C)NC(=O)C1(N(C(=O)[C@H](Cc2ccccc2)NC(=O)OCc2ccccc2)C2CC2)CCN(C(=O)OC(C)(C)C)CC1`: the IC50 in assay [1] turned out to be 17 µM; in assay [2], 148 µM; in assay [3], 15 µM.
Consider `CC(C)(C)NC(=O)C1(N(C(=O)[C@H](Cc2ccccc2)NC(=O)OC(C)(C)C)C2CC2)CCN(Cc2ccccc2)CC1`, for which the IC50 in assay [1] was found to be 14 µM; in assay [2] it was 20 µM; in assay [3], 19 µM.
The matching figures for `CC(C)(C)NC(=O)C1(N(C(=O)[C@H](Cc2ccccc2)NC(=O)OC(C)(C)C)C2CC2)CCN(C(=O)OC(C)(C)C)CC1`: 14 µM, 20 µM and 19 µM.
The matching figures for `CCC(C)N(C(=O)[C@@H](NC(=O)OCc1ccccc1)[C@@H](C)CC)C1(C(=O)NCc2ccccc2)CCN(Cc2ccccc2)CC1` (stereo partly drawn): 83 µM, 119 µM and 111 µM.
The corresponding values for `CC[C@H](C)[C@H](NC(=O)OCc1ccccc1)C(=O)N(C1CC1)C1(C(=O)NCc2ccccc2)CCN(Cc2ccccc2)CC1` are 11 µM, 30 µM and 16 µM.
For the compound `COC(=O)C[C@H](NC(=O)OCc1ccccc1)C(=O)N(C1CC1)C1(C(=O)NCc2ccccc2)CCN(Cc2ccccc2)CC1`, the IC50 was 5.3 µM in assay [1], 4.7 µM in assay [2] and 6.2 µM in assay [3].
